Data as given in ChEMBL document CHEMBL1144813, “4'-Methyl-4,5'-bithiazole-based correctors of defective delta F508-CFTR cellular processing” (Bioorg Med Chem Lett, 2008).
Active and inactive are the calls of the source. The rule behind the calls is not given here.

What was measured:
Format in all cases: cell-based
[1] = target: Cystic fibrosis transmembrane conductance regulator (Homo sapiens, UniProt P13569, F508DEL); assay: Corrector activity at human CFTR deltaF508 mutant expressed in FRT cells assessed as iodide influx; conditions: read-out: Kd
Procedure, shortened: (§1)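 FRT epithelial cells stably co-expressing human ΔF508-CFTR and halide sensor YFP-H148Q/I152L; grown 24 h at 37°C, then 20 h with compound. PBS wash, then forskolin 20 μM plus genistein 50 μM for 20 min. Fluorescence read 2 s baseline, then 12 s after iodide-substituted PBS addition; influx rate from exponential fit of final 11.5 s, normalized to initial fluorescence; DMSO vehicle negative control.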

[2] = test system: Cystic fibrosis transmembrane conductance regulator (Homo sapiens), P13569 [F508del]; assay: Corrector activity at human CFTR deltaF508 mutant expressed in FRT cells assessed as iodide influx at 25 uM; procedure, shortened: as §1
[3] = test system: Cystic fibrosis transmembrane conductance regulator (Homo sapiens), P13569 [F508del]; assay: Corrector activity at human CFTR deltaF508 mutant expressed in FRT cells assessed as iodide influx at 10 uM; procedure, shortened: as §1

Cystic fibrosis transmembrane conductance regulator (Homo sapiens), P13569 [F508del], sequence (P13569 as listed by the source): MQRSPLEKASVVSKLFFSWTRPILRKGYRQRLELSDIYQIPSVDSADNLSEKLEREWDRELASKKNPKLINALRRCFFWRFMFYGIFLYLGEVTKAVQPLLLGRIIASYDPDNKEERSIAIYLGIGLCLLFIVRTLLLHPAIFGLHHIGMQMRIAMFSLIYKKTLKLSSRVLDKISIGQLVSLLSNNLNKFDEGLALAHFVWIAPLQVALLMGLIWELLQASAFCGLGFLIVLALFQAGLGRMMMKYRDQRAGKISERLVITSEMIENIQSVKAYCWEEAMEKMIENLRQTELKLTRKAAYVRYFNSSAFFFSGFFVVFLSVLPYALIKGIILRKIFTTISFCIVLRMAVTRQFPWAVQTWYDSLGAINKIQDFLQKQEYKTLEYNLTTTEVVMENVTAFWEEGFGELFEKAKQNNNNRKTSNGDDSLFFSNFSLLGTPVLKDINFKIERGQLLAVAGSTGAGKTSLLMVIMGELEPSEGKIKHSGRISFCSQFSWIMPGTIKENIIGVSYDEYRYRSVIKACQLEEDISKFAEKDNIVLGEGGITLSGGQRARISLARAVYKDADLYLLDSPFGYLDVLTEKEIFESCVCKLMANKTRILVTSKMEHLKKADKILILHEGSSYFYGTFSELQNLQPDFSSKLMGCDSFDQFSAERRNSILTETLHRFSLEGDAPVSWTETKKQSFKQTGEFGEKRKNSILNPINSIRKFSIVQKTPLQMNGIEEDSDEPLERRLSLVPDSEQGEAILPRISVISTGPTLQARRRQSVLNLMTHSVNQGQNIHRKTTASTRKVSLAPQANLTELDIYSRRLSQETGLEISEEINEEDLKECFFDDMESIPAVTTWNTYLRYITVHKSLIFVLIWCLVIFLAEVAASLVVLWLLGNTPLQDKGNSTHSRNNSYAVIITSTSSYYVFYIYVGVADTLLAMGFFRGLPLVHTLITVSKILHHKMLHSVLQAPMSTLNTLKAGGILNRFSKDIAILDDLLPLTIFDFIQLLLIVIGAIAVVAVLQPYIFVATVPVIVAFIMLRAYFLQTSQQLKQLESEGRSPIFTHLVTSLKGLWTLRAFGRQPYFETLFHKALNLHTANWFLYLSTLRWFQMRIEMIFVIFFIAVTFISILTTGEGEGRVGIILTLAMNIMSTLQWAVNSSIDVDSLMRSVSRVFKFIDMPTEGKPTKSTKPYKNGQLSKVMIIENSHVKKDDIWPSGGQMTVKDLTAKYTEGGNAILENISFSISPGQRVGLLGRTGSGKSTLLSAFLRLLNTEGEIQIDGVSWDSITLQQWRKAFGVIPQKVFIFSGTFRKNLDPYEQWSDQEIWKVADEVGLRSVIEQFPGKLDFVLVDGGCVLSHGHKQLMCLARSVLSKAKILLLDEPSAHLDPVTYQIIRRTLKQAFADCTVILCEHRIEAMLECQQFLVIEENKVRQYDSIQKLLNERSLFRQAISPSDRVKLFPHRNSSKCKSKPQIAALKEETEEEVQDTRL
Cystic fibrosis transmembrane conductance regulator, sequence (P13569 as listed by the source): as above

| SMILES | EC50 [1] | Activity [2] | Activity [3] |
| --- | --- | --- | --- |
| COc1c(Cl)cccc1Nc1nc(-c2sc(NC(=O)c3ccccc3)nc2C)cs1 | – | Active | Active |
| Cc1nc(NC(=O)c2ccc(Cl)cc2)sc1-c1csc(Nc2ccc(Cl)cc2)n1 | 1.1 µM | – | – |
| Cc1nc(NC(=O)c2ccccc2)sc1-c1csc(Nc2cccc(Cl)c2Cl)n1 | – | Active | Active |
| Cc1ccc(Nc2nc(-c3sc(NC(=O)c4ccc(Cl)cc4)nc3C)cs2)cc1 | 1.1 µM | – | – |
| Cc1nc(NC(=O)c2ccc([N+](=O)[O-])cc2)sc1-c1csc(Nc2ccc(Cl)cc2)n1 | 0.8 µM | – | – |

Other lines, results leading:

| EC50 [1] | Activity [2] | Activity [3] | SMILES |
| --- | --- | --- | --- |
| 0.7 µM | – | – | COc1ccc(Cl)cc1Nc1nc(-c2sc(NC(=O)C(C)(C)C)nc2C)cs1 |
| 1.1 µM | – | – | COc1ccc(OC)c(Nc2nc(-c3sc(NC(=O)c4ccc(Cl)cc4)nc3C)cs2)c1 |
| 1.1 µM | – | – | CCCCCCC(=O)Nc1nc(C)c(-c2csc(Nc3cc(OC)ccc3OC)n2)s1 |
| 0.9 µM | Active | Active | COc1ccc(Cl)cc1Nc1nc(-c2sc(NC(=O)c3ccccc3)nc2C)cs1 |
| 0.8 µM | – | – | CCOc1ccccc1Nc1nc(-c2sc(NC(=O)C(C)(C)C)nc2C)cs1 |
